In ChEMBL document CHEMBL1155725, “Antimicrobial cuparene-type sesquiterpenes, enokipodins C and D, from a mycelial culture of Flammulina velutipes” (2001):
Active and inactive are the calls of the source. The calls are words filed in the database; no cut-off is given here.

Legend:
Bacillus subtilis [1] = assay: Antimicrobial activity against Bacillus subtilis LMA0011 at 25 ug/8 mm disk after 18 hrs by paper disk method; type: functional
In short: (§1)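 Disk diffusion: 25 or 50 µg sample in acetone (20 µL) on air-dried 8 mm paper disk, placed on agar seeded with organism; plates held overnight at 4 °C for diffusion, then 37 °C for 18 h. Read-out: diameter of clear inhibition zone; triplicate.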

Pseudomonas fluorescens [2] = assay: Antimicrobial activity against Pseudomonas fluorescens AHU1719 at 25 ug/8 mm disk after 18 hrs by paper disk method; type: functional; in short: as §1
Pseudomonas fluorescens [3] = assay: Antimicrobial activity against Pseudomonas fluorescens AHU1719 at 50 ug/8 mm disk after 18 hrs by paper disk method; type: functional; in short: as §1
Bacillus subtilis [4] = assay: Antimicrobial activity against Bacillus subtilis LMA0011 at 50 ug/8 mm disk after 18 hrs by paper disk method; type: functional; in short: as §1
Cladosporium herbarum = assay: Antifungal activity against Cladosporium herbarum AHU9262 after 3 days by TLC plate assay; type: functional, organism-based
In short: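 TLC bioautography: EtOAc extract of culture filtrate (equivalent to 0.25 mL medium) developed in CHCl3–MeOH 25:1, sprayed with C. herbarum spore suspension, incubated 25 °C under humid conditions for 3 days; inhibitory zones matched to UV 254 nm spots.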

Staphylococcus aureus [5] = assay: Antimicrobial activity against Staphylococcus aureus AHU1142 at 50 ug/8 mm disk after 18 hrs by paper disk method; type: functional; in short: as §1
Staphylococcus aureus [6] = assay: Antimicrobial activity against Staphylococcus aureus AHU1142 at 25 ug/8 mm disk after 18 hrs by paper disk method; type: functional; in short: as §1
Escherichia coli [7] = assay: Antimicrobial activity against Escherichia coli AHU1714 at 25 ug/8 mm disk after 18 hrs by paper disk method; type: functional; in short: as §1
Escherichia coli [8] = assay: Antimicrobial activity against Escherichia coli AHU1714 at 50 ug/8 mm disk after 18 hrs by paper disk method; type: functional; in short: as §1
Bacillus subtilis [9] = assay: Antimicrobial activity against Bacillus subtilis LMA0011 at 12.5 ug/8 mm disk after 18 hrs by paper disk method; type: functional
In short: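 Positive-control disk diffusion: pentachlorophenol 12.5 µg on 8 mm paper disk on seeded agar; overnight at 4 °C, then 37 °C for 18 h; clear inhibition-zone diameter measured; triplicate.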

Row | SMILES | inhibition zone (IZ) (Bacillus subtilis [1]) [mm] | inhibition zone (IZ) (Pseudomonas fluorescens [2]) [mm] | inhibition zone (IZ) (Pseudomonas fluorescens [3]) [mm] | inhibition zone (IZ) (Bacillus subtilis [4]) [mm] | Activity (Cladosporium herbarum) | inhibition zone (IZ) (Staphylococcus aureus [5]) [mm] | inhibition zone (IZ) (Staphylococcus aureus [6]) [mm] | inhibition zone (IZ) (Escherichia coli [7]) [mm] | inhibition zone (IZ) (Escherichia coli [8]) [mm] | inhibition zone (IZ) (Bacillus subtilis [9]) [mm]
1 | Cc1cc2c(cc1O)[C@@]1(C)CC[C@@](O)(O2)C1(C)C [ENOKIPODIN A] | 28 | 0 | 0 | 32.6 | Active | 25.2 | 19.2 | 0 | 0 | 
2 | CC1=CC(=O)C([C@@]2(C)CCC(=O)C2(C)C)=CC1=O [ENOKIPODIN B] | 17 |  |  | 21 | Active | 14 | 0 | 0 | 0 | 
3 | Cc1cc2c(cc1O)[C@@]1(C)[C@H](O)C[C@@](O)(O2)C1(C)C [ENOKIPODIN C] | 20 | 0 | 0 | 26 | Active | 21.2 | 18 | 0 | 0 | 
4 | CC1=CC(=O)C([C@@]2(C)[C@H](O)CC(=O)C2(C)C)=CC1=O [ENOKIPODIN D] | 11 |  |  | 16 | Active | 11.6 | 0 | 0 | 0 | 
5 | Oc1c(Cl)c(Cl)c(Cl)c(Cl)c1Cl [PENTACHLOROPHENOL] | 31 |  |  |  |  |  |  |  |  | 26.6
